According to PMC11027041 (RSC Advances, 2024):
Values belong to the compound of their own block, whether it stands above or below them.

Experiments:
[1] = tested on: colon cancer cell line HCT-116; test: Cell viability assay; format: cell-based; settings: Homo sapiens, HCT-116, 72 h, read-out: Antiproliferative IC50 HCT116
[2] = tested on: melanoma cell line SK-MEL-2; test: Cell viability assay; format: cell-based; settings: Homo sapiens, SK-MEL-2, 72 h, read-out: Antiproliferative IC50 SK-MEL-2
HDAC1 = HDAC1 (Homo sapiens, UniProt Q13547); test: In vitro HDAC enzyme assay; format: biochemical; settings: for inhibition at 0.5 µM: read-out: Inhibition% (inhibition rate, IR) against HDAC1, at a concentration of 500 nM
[3] = tested on: normal bone marrow cells HS-5; test: Cell viability assay; format: cell-based; settings: 72 h, read-out: Antiproliferative IC50 HS-5
How it was run: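 Cells grown in IMDM with 20% FBS, 100 U per mL penicillin and 100 μg per mL streptomycin, then plated in 96-well format. Test compound exposure was 72 h. Alamar blue solution (1 mM, as added) was then applied for a further 5–6 h, and […] was read at 530/590 nm. Data were normalized to vehicle, as means of three independent measurements (standard errors <20%), and IC50 was calculated.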

HDAC1, sequence (Q13547 whole entry): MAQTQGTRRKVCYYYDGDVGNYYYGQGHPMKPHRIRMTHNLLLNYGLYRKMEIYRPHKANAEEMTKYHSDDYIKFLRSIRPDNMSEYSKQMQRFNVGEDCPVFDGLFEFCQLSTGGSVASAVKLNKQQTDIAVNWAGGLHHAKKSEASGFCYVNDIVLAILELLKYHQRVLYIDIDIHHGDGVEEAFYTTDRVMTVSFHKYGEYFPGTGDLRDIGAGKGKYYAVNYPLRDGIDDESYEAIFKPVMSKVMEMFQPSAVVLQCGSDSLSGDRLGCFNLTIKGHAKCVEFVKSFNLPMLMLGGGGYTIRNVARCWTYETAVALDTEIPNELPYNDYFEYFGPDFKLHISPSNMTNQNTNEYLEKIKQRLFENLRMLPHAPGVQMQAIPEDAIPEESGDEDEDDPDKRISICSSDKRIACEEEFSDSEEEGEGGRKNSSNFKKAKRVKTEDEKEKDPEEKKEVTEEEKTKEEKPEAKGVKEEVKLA

Structure (SMILES): COc1ccc(CN2Cc3[nH]c4ccccc4c3C[C@H]2C(=O)NCCCCCCC(=O)NO)cc1 [Compound 9a, (S)-N-(7-(Hydroxyamino)-7-oxoheptyl)-2-(4-methoxybenzyl)-2,3,4,9-tetrahydro-1H-pyrido[3,4-b]indole-3-carboxamide]
inhibition at 0.5 µM (HDAC1; duplicate): 31.8%

Structure (SMILES): O=C(CCCCCNC(=O)[C@@H]1Cc2c([nH]c3ccccc23)[C@@H](c2ccccc2)N1)NO [Compound 9d, (1R,3S)-N-(6-(Hydroxyamino)-6-oxohexyl)-1-phenyl-2,3,4,9-tetrahydro-1H-pyrido[3,4-b]indole-3-carboxamide]
inhibition at 0.5 µM (HDAC1; duplicate): 39.6%

Structure (SMILES): COc1ccc(CN2[C@H](C)c3[nH]c4ccccc4c3C[C@H]2C(=O)NCCCCCC(=O)NO)cc1 [Compound 9e, (1R,3S)-N-(6-(Hydroxyamino)-6-oxohexyl)-2-(4-methoxybenzyl)-1-methyl-2,3,4,9-tetrahydro-1H-pyrido[3,4-b]indole-3-carboxamide]
inhibition at 0.5 µM (HDAC1; duplicate): 58.1%

Structure (SMILES): O=C(CCCCCCNC(=O)[C@@H]1Cc2c([nH]c3ccccc23)[C@@H](c2ccc(Cl)cc2)N1)NO [Compound 9g, (1R,3S)-1-(4-Chlorophenyl)-N-(7-(hydroxyamino)-7-oxoheptyl)-2,3,4,9-tetrahydro-1H-pyrido[3,4-b]indole-3-carboxamide]
inhibition at 0.5 µM (HDAC1; duplicate): 65.4%

Structure (SMILES): COc1ccc([C@H]2N[C@H](C(=O)NCCCCCCC(=O)NO)Cc3c2[nH]c2ccccc32)cc1OC [Compound 9h, (1R,3S)-1-(3,4-Dimethoxyphenyl)-N-(7-(hydroxyamino)-7-oxoheptyl)-2,3,4,9-tetrahydro-1H-pyrido[3,4-b]indole-3-carboxamide]
inhibition at 0.5 µM (HDAC1; duplicate): 46.5%

Structure (SMILES): COc1ccc(CN2Cc3[nH]c4ccccc4c3C[C@@H]2C(=O)NCCCCCCC(=O)NO)cc1 [Compound 13a, (R)-N-(7-(Hydroxyamino)-7-oxoheptyl)-2-(4-methoxybenzyl)-2,3,4,9-tetrahydro-1H-pyrido[3,4-b]indole-3-carboxamide]
inhibition at 0.5 µM (HDAC1; duplicate): 44.3%

Structure (SMILES): COc1ccc([C@@H]2N[C@@H](C(=O)NCCCCCCC(=O)NO)Cc3c2[nH]c2ccccc32)cc1 [Compound 13c, (1S,3R)-N-(7-(Hydroxyamino)-7-oxoheptyl)-1-(4-methoxyphenyl)-2,3,4,9-tetrahydro-1H-pyrido[3,4-b]indole-3-carboxamide]
IC50 (HDAC1): 0.047 ± 0.00125 µM
Inhibition% (inhibition rate, IR) against HDAC1 (HDAC1; at a concentration of 500 nM, duplicate, 0.5 µM): 81.6%
inhibition at 0.5 µM (HDAC1; duplicate): 66%

Structure (SMILES): COc1ccc(CN2[C@@H](C(=O)NCCCCCCC(=O)NO)Cc3c([nH]c4ccccc34)[C@@H]2C)cc1 [Compound 13f, (1S,3R)-N-(7-(Hydroxyamino)-7-oxoheptyl)-2-(4-methoxybenzyl)-1-methyl-2,3,4,9-tetrahydro-1H-pyrido[3,4-b]indole-3-carboxamide]
IC50 [3]: > 50 µM
IC50 (HDAC1): 0.0224 ± 0.00084 µM
inhibition at 0.5 µM (HDAC1; duplicate): 91.4%
IC50 [1]: 4.22 ± 0.12 µM
IC50 [2]: 5.7 ± 0.12 µM

Structure (SMILES): O=C(CCCCCCNC(=O)[C@H]1Cc2c([nH]c3ccccc23)[C@H](C2CC2)N1Cc1ccccc1)NO [Compound 13g, (1S,3R)-2-Benzyl-1-cyclopropyl-N-(7-(hydroxyamino)-7-oxoheptyl)-2,3,4,9-tetrahydro-1H-pyrido[3,4-b]indole-3-carboxamide]
IC50 [3]: > 50 µM
IC50 (HDAC1): 0.0104 ± 0.00065 µM
inhibition at 0.5 µM (HDAC1; duplicate): 98.2%
IC50 [1]: 3.2 ± 0.09 µM
IC50 [2]: 3.16 ± 0.08 µM

Structure (SMILES): O=C(CCCCCNC(=O)[C@H]1Cc2c([nH]c3ccccc23)[C@H](c2ccc(Cl)cc2)N1)NO [Compound 13h, (1S,3R)-1-(4-Chlorophenyl)-N-(6-(hydroxyamino)-6-oxohexyl)-2,3,4,9-tetrahydro-1H-pyrido[3,4-b]indole-3-carboxamide]
inhibition at 0.5 µM (HDAC1; duplicate): 51.3%

Now from value to compound, other results behind:

IC50 [1]: 3.87 ± 0.11 µM
IC50 [2]: 4.5 ± 0.14 µM
Structure (SMILES): O=C(CCCCCCNC(=O)c1cnc(N(c2ccccc2)c2ccccc2)nc1)NO [ACY-1215, reference compound]

inhibition at 0.5 µM (HDAC1; duplicate): 23.2%
Structure (SMILES): COc1ccc([C@H]2N[C@H](C(=O)NCCCCCC(=O)NO)Cc3c2[nH]c2ccccc32)cc1 [Compound 9b, (1R,3S)-N-(6-(Hydroxyamino)-6-oxohexyl)-1-(4-methoxyphenyl)-2,3,4,9-tetrahydro-1H-pyrido[3,4-b]indole-3-carboxamide]

inhibition at 0.5 µM (HDAC1; duplicate): 41.3%
Structure (SMILES): COc1ccc([C@H]2N[C@H](C(=O)NCCCCCCC(=O)NO)Cc3c2[nH]c2ccccc32)cc1 [Compound 9c, (1R,3S)-N-(7-(Hydroxyamino)-7-oxoheptyl)-1-(4-methoxyphenyl)-2,3,4,9-tetrahydro-1H-pyrido[3,4-b]indole-3-carboxamide]

inhibition at 0.5 µM (HDAC1; duplicate): 40.8%
Structure (SMILES): COc1ccc(CN2[C@H](C)c3[nH]c4ccccc4c3C[C@H]2C(=O)NCCCCCCC(=O)NO)cc1 [Compound 9f, (1R,3S)-N-(7-(Hydroxyamino)-7-oxoheptyl)-2-(4-methoxybenzyl)-1-methyl-2,3,4,9-tetrahydro-1H-pyrido[3,4-b]indole-3-carboxamide]

inhibition at 0.5 µM (HDAC1; duplicate): 77.3%
Structure (SMILES): O=C(CCCCCCNC(=O)[C@@H]1Cc2c([nH]c3ccccc23)[C@@H](C2CC2)N1)NO [Compound 9i, (1R,3S)-1-Cyclopropyl-N-(7-(hydroxyamino)-7-oxoheptyl)-2,3,4,9-tetrahydro-1H-pyrido[3,4-b]indole-3-carboxamide]

inhibition at 0.5 µM (HDAC1; duplicate): 49.2%
Structure (SMILES): COc1ccc([C@@H]2N[C@@H](C(=O)NCCCCCC(=O)NO)Cc3c2[nH]c2ccccc32)cc1 [Compound 13b, (1S,3R)-N-(6-(Hydroxyamino)-6-oxohexyl)-1-(4-methoxyphenyl)-2,3,4,9-tetrahydro-1H-pyrido[3,4-b]indole-3-carboxamide]

IC50 (HDAC1): 0.0536 ± 0.0025 µM
inhibition at 0.5 µM (HDAC1; duplicate): 84.8%
IC50 [1]: 8.34 ± 0.24 µM
IC50 [2]: 9.65 ± 0.46 µM
Structure (SMILES): COc1ccc(CN2[C@@H](C(=O)NCCCCCC(=O)NO)Cc3c([nH]c4ccccc34)[C@@H]2C)cc1 [Compound 13e, (1S,3R)-N-(6-(Hydroxyamino)-6-oxohexyl)-2-(4-methoxybenzyl)-1-methyl-2,3,4,9-tetrahydro-1H-pyrido[3,4-b]indole-3-carboxamide]
IC50 [3]: > 50 µM

inhibition at 0.5 µM (HDAC1; duplicate): 66%
IC50 [1]: 7.55 ± 0.18 µM
IC50 [2]: 7.84 ± 0.26 µM
Structure (SMILES): O=C(CCCCCCNC(=O)[C@H]1Cc2c([nH]c3ccccc23)[C@H](c2ccc(Cl)cc2)N1)NO [Compound 13i, (1S,3R)-1-(4-Chlorophenyl)-N-(7-(hydroxyamino)-7-oxoheptyl)-2,3,4,9-tetrahydro-1H-pyrido[3,4-b]indole-3-carboxamide]
IC50 [3]: > 50 µM

inhibition at 0.5 µM (HDAC1; duplicate): 72.5%
Structure (SMILES): COc1ccc([C@@H]2N[C@@H](C(=O)NCCCCCCC(=O)NO)Cc3c2[nH]c2ccccc32)cc1OC [Compound 13j, (1S,3R)-1-(3,4-Dimethoxyphenyl)-N-(7-(hydroxyamino)-7-oxoheptyl)-2,3,4,9-tetrahydro-1H-pyrido[3,4-b]indole-3-carboxamide]
